ChEMBL document CHEMBL3525963, “Tissue distribution and elimination of [14C]apixaban in rats” (Drug Metab Dispos, 2011)

What was measured:
Design in all cases: dose 5 mg/kg, dosed compound name [14C]-apixaban, route oral
Details in all cases: in vivo
Rattus norvegicus [1] = assay: Biodistribution in pregnant Sprague-Dawley rat brown fat at 5 mg/kg, po administered as single dose measured after 1 hr; format: ADME, organism-based, Brown adipose tissue
Rattus norvegicus [2] = assay: Biodistribution in female Sprague-Dawley rat brown fat at 5 mg/kg, po administered as single dose measured after 4 hrs; format: ADME, organism-based, Brown adipose tissue
Summary of the method: (§1)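 [14C]apixaban (20 μCi/mL in dosing solution) in 0.5% Tween 80 in Labrafil given by oral gavage to fasted female rats, 206-213 g, at 100 μCi/kg. One rat per time point was euthanized and snap-frozen. Sagittal 40 µm whole-body sections were read by QWBA phosphor imaging against [14C]glucose standards. Results are in µg eq apixaban/g, with LLOQ 0.037 μg eq/g.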

Thymus [3] = assay: Biodistribution in male Sprague-Dawley rat thymus at 5 mg/kg, po administered as single dose measured after 1 hr; format: ADME, organism-based
Rattus norvegicus [4] = assay: Biodistribution in male Sprague-Dawley rat kidney cortex at 5 mg/kg, po administered as single dose measured after 8 hrs; format: ADME, organism-based
Lung [5] = assay: Biodistribution in female Sprague-Dawley rat lung at 5 mg/kg, po administered as single dose measured after 8 hrs; format: ADME, organism-based
Summary of the method: (§2)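 [¹⁴C]Apixaban given by oral gavage at 5 mg/kg (100 μCi/kg) in 0.5% Tween 80 in Labrafil (1.0 mg/mL dosing solution) to rats fasted overnight through 4 h post-dose. One rat per time point; carcass frozen in hexane/dry ice. Quantitative whole-body autoradiography used 40 µm sagittal sections and a phosphor imaging plate calibrated with [¹⁴C]glucose standards (0.001–6.5 μCi/g). Read-out in µg eq apixaban/g; LLOQ 0.037 μg eq/g.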

Thymus [6] = assay: Biodistribution in female Sprague-Dawley rat thymus at 5 mg/kg, po administered as single dose measured after 24 hrs; format: ADME, organism-based
Summary of the method: (§3)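 Quantitative whole-body autoradiography was run after a single 5 mg/kg (100 μCi/kg) oral gavage to fasted female or pregnant SD rats, one rat per time point. Carcasses were frozen in hexane/dry ice, and 40 µm sagittal sections were dried at −20°C for at least 48 h. Sections were exposed to a phosphor plate alongside [14C]glucose standards (0.001–6.5 µCi/g). Results are µg eq/g, with LLOQ 0.037 µg eq/g.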

Lung [7] = assay: Biodistribution in pregnant Sprague-Dawley rat lung at 5 mg/kg, po administered as single dose measured after 24 hrs; format: ADME, organism-based
Rattus norvegicus [8] = assay: Biodistribution in female Sprague-Dawley rat salivary gland at 5 mg/kg, po administered as single dose measured after 4 hrs; format: ADME, organism-based; summary of the method: as §1
Rattus norvegicus [9] = assay: Biodistribution in female Sprague-Dawley rat salivary gland at 5 mg/kg, po administered as single dose measured after 8 hrs; format: ADME, organism-based; summary of the method: as §1
Adrenal gland [10] = assay: Biodistribution in pregnant Sprague-Dawley rat adrenal gland at 5 mg/kg, po administered as single dose measured after 8 hrs; format: ADME, organism-based
Brain = assay: Biodistribution in pregnant Sprague-Dawley rat brain at 5 mg/kg, po administered as single dose measured after 24 hrs; format: ADME, organism-based
Summary of the method: (§4)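 Fasted pregnant SD rats (n=6, 270-319 g) each received one oral gavage dose of [14C]apixaban, 5 mg/kg (100 μCi/kg), in 0.5% Tween 80/Labrafil. One rat was killed at each of 0.5, 1, 4, 8, 24 and 48 h. Carcasses were frozen in hexane/dry ice, cut into 40 µm sagittal sections, exposed to phosphor plates and quantified against [14C]glucose standards as µg eq/g. LLOQ was 0.037 µg eq/g.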

Rattus norvegicus [11] = assay: Biodistribution in fetal liver of pregnant Sprague-Dawley rat at 5 mg/kg, po administered as single dose measured after 24 hrs; format: ADME, organism-based; summary of the method: as §4
Liver = assay: Biodistribution in male Sprague-Dawley rat liver at 5 mg/kg, po administered as single dose measured after 8 hrs; format: ADME, organism-based
Summary of the method: (§5)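 [14C]apixaban (1.0 mg/mL, 20 μCi/mL) in 0.5% Tween 80 in Labrafil, given by oral gavage at 100 μCi/kg to male rats (225-252 g) fasted overnight through 4 h post-dose. One rat per time point. Carcasses frozen in hexane/dry ice and cut into 40 µm sagittal sections. QWBA read on phosphor plates against [14C]glucose standards, reported as µg eq/g. LLOQ 0.037 µg eq/g.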

Spleen [12] = assay: Biodistribution in female Sprague-Dawley rat spleen at 5 mg/kg, po administered as single dose measured after 0.5 hrs; format: ADME, organism-based; summary of the method: as §2
Spleen [13] = assay: Biodistribution in female Sprague-Dawley rat spleen at 5 mg/kg, po administered as single dose measured after 4 hrs; format: ADME, organism-based; summary of the method: as §2
Rattus norvegicus [14] = assay: Biodistribution in pregnant Sprague-Dawley rat placenta at 5 mg/kg, po administered as single dose measured after 4 hrs; format: ADME, organism-based
Rattus norvegicus [15] = assay: Biodistribution in pregnant Sprague-Dawley rat pituitary gland at 5 mg/kg, po administered as single dose measured after 0.5 hrs; format: ADME, organism-based
Rattus norvegicus [16] = assay: Biodistribution in male Sprague-Dawley rat bone marrow at 5 mg/kg, po administered as single dose measured after 8 hrs; format: ADME, organism-based
Summary of the method: (§6)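 Fasted male rats, 225-252 g, received [14C]apixaban by single oral gavage at 100 μCi/kg in 0.5% Tween 80/Labrafil. One rat was killed per time point and the carcass frozen. Tissue radioactivity was quantified by QWBA (40 µm sagittal sections, phosphor plate, [14C]glucose calibration) as µg eq apixaban/g, with LLOQ 0.037 μg eq/g.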

Heart [17] = assay: Biodistribution in female Sprague-Dawley rat heart at 5 mg/kg, po administered as single dose measured after 72 hrs; format: ADME, organism-based; summary of the method: as §3
Pancreas = assay: Biodistribution in male Sprague-Dawley rat pancreas at 5 mg/kg, po administered as single dose measured after 8 hrs; format: ADME, organism-based; summary of the method: as §5
Thymus [18] = assay: Biodistribution in pregnant Sprague-Dawley rat thymus at 5 mg/kg, po administered as single dose measured after 1 hr; format: ADME, organism-based
Rattus norvegicus [19] = assay: Biodistribution in pregnant Sprague-Dawley rat bone marrow at 5 mg/kg, po administered as single dose measured after 4 hrs; format: ADME, organism-based
Rattus norvegicus [20] = assay: Biodistribution in female Sprague-Dawley rat brown fat at 5 mg/kg, po administered as single dose measured after 72 hrs; format: ADME, organism-based, Brown adipose tissue; summary of the method: as §3
Rattus norvegicus [21] = assay: Biodistribution in male Sprague-Dawley rat pituitary gland at 5 mg/kg, po administered as single dose measured after 24 hrs; format: ADME, organism-based
Summary of the method: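 Fasted male SD rats (225-252 g) each received one oral gavage dose of [14C]apixaban, 5 mg/kg (100 μCi/kg), in 0.5% Tween 80/Labrafil vehicle. One rat was killed per time point, from 0.5 to 168 h. Frozen carcasses were cut into 40 µm sagittal whole-body sections and read by QWBA phosphor imaging against [14C]glucose calibrants. Results are in µg apixaban eq/g; BLQ <0.037 µg eq/g.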

Adrenal gland [22] = assay: Biodistribution in male Sprague-Dawley rat adrenal gland at 5 mg/kg, po administered as single dose measured after 8 hrs; format: ADME, organism-based; summary of the method: as §2
Thymus [23] = assay: Biodistribution in male Sprague-Dawley rat thymus at 5 mg/kg, po administered as single dose measured after 0.5 hrs; format: ADME, organism-based; summary of the method: as §5
Rattus norvegicus [24] = assay: Biodistribution in male Sprague-Dawley rat salivary gland at 5 mg/kg, po administered as single dose measured after 8 hrs; format: ADME, organism-based
Rattus norvegicus [25] = assay: Biodistribution in male Sprague-Dawley rat brown fat at 5 mg/kg, po administered as single dose measured after 4 hrs; format: ADME, organism-based, Brown adipose tissue; summary of the method: as §6
Heart [26] = assay: Biodistribution in pregnant Sprague-Dawley rat heart at 5 mg/kg, po administered as single dose measured after 1 hr; format: ADME, organism-based

COc1ccc(-n2nc(C(N)=O)c3c2C(=O)N(c2ccc(N4CCCC[14C]4=O)cc2)CC3)cc1
Radiolabel recovery (Rattus norvegicus [1]): 0.95 ugequiv/g
Radiolabel recovery (Rattus norvegicus [2]): 0.61 ugequiv/g
Radiolabel recovery (Thymus [3]): 0.46 ugequiv/g
Radiolabel recovery (Rattus norvegicus [4]): 0.88 ugequiv/g
Radiolabel recovery (Lung [5]): 0.2 ugequiv/g
Radiolabel recovery (Thymus [6]): Not detected assumed BLQ
Radiolabel recovery (Lung [7]): < 0.037 ugequiv/g
Radiolabel recovery (Rattus norvegicus [8]): 0.44 ugequiv/g
Radiolabel recovery (Rattus norvegicus [9]): 0.13 ugequiv/g
Radiolabel recovery (Adrenal gland [10]): 0.18 ugequiv/g
Radiolabel recovery (Brain): Not detected assumed BLQ
Radiolabel recovery (Rattus norvegicus [11]): Not sampled as not visualised in autoradiograph
Radiolabel recovery (Liver): 0.39 ugequiv/g
Radiolabel recovery (Spleen [12]): 0.29 ugequiv/g
Radiolabel recovery (Spleen [13]): 0.45 ugequiv/g
Radiolabel recovery (Rattus norvegicus [14]): 1.06 ugequiv/g
Radiolabel recovery (Rattus norvegicus [15]): 0.72 ugequiv/g
Radiolabel recovery (Rattus norvegicus [16]): 0.07 ugequiv/g
Radiolabel recovery (Heart [17]): Not detected assumed BLQ
Radiolabel recovery (Pancreas): 0.12 ugequiv/g
Radiolabel recovery (Thymus [18]): 0.58 ugequiv/g
Radiolabel recovery (Rattus norvegicus [19]): 0.46 ugequiv/g
Radiolabel recovery (Rattus norvegicus [20]): Not detected assumed BLQ
Radiolabel recovery (Rattus norvegicus [21]): Not detected assumed BLQ
Radiolabel recovery (Adrenal gland [22]): 0.17 ugequiv/g
Radiolabel recovery (Thymus [23]): 0.16 ugequiv/g
Radiolabel recovery (Rattus norvegicus [24]): 0.13 ugequiv/g
Radiolabel recovery (Rattus norvegicus [25]): 0.53 ugequiv/g
Radiolabel recovery (Heart [26]): 0.93 ugequiv/g
